This note sets out measurements from ChEMBL document CHEMBL1126124, “3-Phenyl-4-hydroxyquinolin-2(1H)-ones: potent and selective antagonists at the strychnine-insensitive glycine site on the N-methyl-D-aspartate receptor complex” (J Med Chem, 1992).

Experiment [1] deals with T1, Glutamate receptor ionotropic, NMDA 1 (Rattus norvegicus, UniProt P35439). Put plainly: Inhibition of [3H]-MK-801 binding to a N-methyl-D-aspartic acid(NMDA) receptor in glycine-sensitive rat cortical membranes. The class given is cell membranes, Membrane.
The target of experiment [2] is T1, Glutamate receptor ionotropic, NMDA 1. Put plainly: Ability to displace strychnine-insensitive [3H]glycine binding to rat cortical membranes. The method, boiled down: (§1)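 Rat cortical membranes were prepared by a freeze/thaw Triton extraction. Incubation used [³H]glycine with 25 μg membrane fragments on ice for 1 h, ended by rapid filtration through GF/B filters. Nonspecific binding was defined with 100 μM D-serine.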

Experiment [3] deals with Glutamate NMDA receptor. In words: Ability to displace strychnine-insensitive [3H]glycine binding to N-methyl-D-aspartate glutamate receptor of rat cortical membranes. The method, boiled down:
as §1

The target of experiment [4] is Glutamate NMDA receptor. Put plainly: Inhibition of [3H]MK-801 binding to a N-methyl-D-aspartate glutamate receptor in glycine-sensitive rat cortical membranes. The class given is cell membranes, Membrane. The method, boiled down:
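Well-washed rat cortical membranes were given an added freeze/thaw step. [³H]MK-801 (2.5 nM) binding was run with 1 μM glutamate and 0.2 μM glycine for 2 h at 27 °C, then stopped by filtration. Nonspecific binding was defined with 0.5 μM MK-801. Values are IC50.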

Structures are written as SMILES.

As to `Nc1ccc(-c2c(O)nc3cc(Cl)cc(Cl)c3c2O)cc1`, the IC50 in experiment [1] was determined as 210 nM. The same compound showed a Ki in experiment [2] of 18 nM.
`COc1ccc(-c2c(O)nc3cc(Cl)cc(Cl)c3c2O)cc1`: the affinity at Glutamate NMDA receptor [3] corresponds to a Ki of 67 nM. At Glutamate NMDA receptor [4], this compound showed an IC50 of 1230 nM.
Regarding `O=c1[nH]c2cc(Cl)cc(Cl)c2c(O)c1-c1ccc([N+](=O)[O-])cc1`, in experiment [2], affinity was put at a Ki of 860 nM.
`Oc1ccc(-c2c(O)nc3cc(Cl)cc(Cl)c3c2O)cc1` had a Ki at Glutamate NMDA receptor [3] of 13 nM. Also, the half-maximal inhibitory concentration (IC50) on Glutamate NMDA receptor [4] came to 110 nM.
In the case of `Oc1nc2cc(Cl)cc(Cl)c2c(O)c1-c1ccccc1`, the Ki on Glutamate NMDA receptor [3] amounted to 57 nM. The compound further returned an IC50 at Glutamate NMDA receptor [4] of 220 nM.
Regarding `O=c1[nH]c2ccccc2c(O)c1-c1ccccc1`, the IC50 in experiment [1] amounted to 7290 nM.
`O=C(O)c1cc(O)c2c(Cl)cc(Cl)cc2n1` displayed a concentration for half-maximal inhibition (IC50) in experiment [1] of 860 nM. In experiment [2], this compound had a Ki of 40 nM.
The compound `Cc1ccc(-c2c(O)nc3cc(Cl)cc(Cl)c3c2O)cc1` gave an IC50 in experiment [1] of 550 nM. Further, the Ki in experiment [2] is 300 nM.
